Screens as filed in PubChem BioAssay.
Compounds with a hit are over-represented: about 3.4% of the library has one in this group of screens.
TAAR1 antag = antagonists of human TAAR1 | Q96RJ0 | inhibition, % at 3 µM | CHO RD-HGA16 TAAR1, Fluo-8 calcium fluorescence, antagonist | hit rate 1.5% among 360,000;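 active = inhibition above a per-plate cutoff, the mean inhibition of test compounds on that plate plus 3 SD, cut at about 49% in these data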
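Test system – hTAAR1-expressing CHO RD-HGA16 cells, Gα16-coupled · Reagent – β-PEA at EC80 concentration, post-compound challenge · Compound dosing – 3 µM, single point · Timing – 140 s kinetic read after compound, 140 s after agonist · Detection – Fluo-8 intracellular calcium dye fluorescence, real-time kinetic reads · Control set – DMSO and EC80 PEA controls · Repeats – n of 1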
TRPML3 agonist = human mucolipin-3 channel agonism; Q8TDD5; activation, % at 3 µM; HEK293 TRPML3-YFP, Fluo-8 calcium fluorescence; 100% = the carbachol control signal; hit rate 0.29% among 220,000;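 active = activation above its plate's cutoff, the mean activation of the plate's test wells plus 3 SD, cut at about 12% in these data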
Target sequence (Q8TDD5 whole entry, looked up): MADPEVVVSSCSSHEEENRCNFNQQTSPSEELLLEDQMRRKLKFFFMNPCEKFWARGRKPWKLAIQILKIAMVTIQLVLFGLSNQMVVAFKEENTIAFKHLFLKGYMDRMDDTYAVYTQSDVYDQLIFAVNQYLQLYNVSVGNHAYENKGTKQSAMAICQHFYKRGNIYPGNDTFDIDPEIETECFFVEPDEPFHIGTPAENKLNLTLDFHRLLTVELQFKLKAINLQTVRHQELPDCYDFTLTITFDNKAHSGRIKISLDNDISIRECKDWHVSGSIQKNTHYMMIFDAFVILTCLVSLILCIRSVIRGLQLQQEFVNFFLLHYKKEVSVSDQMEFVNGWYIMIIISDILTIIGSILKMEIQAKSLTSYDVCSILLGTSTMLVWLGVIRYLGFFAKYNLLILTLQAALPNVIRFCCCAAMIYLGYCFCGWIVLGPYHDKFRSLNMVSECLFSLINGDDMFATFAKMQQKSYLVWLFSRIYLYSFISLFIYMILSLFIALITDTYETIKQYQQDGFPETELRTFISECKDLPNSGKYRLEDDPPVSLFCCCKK
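Test system: TRPML3-YFP stable HEK293 cells. Doses: single point at 3 µM. Incubation: dye loading 1 h 37 °C then 30 min ambient, 125 s read. Signal: Fluo-8 calcium dye fluorescence, ex 470-495, em 515-575 nm. Measure: percent activation from peak-to-basal fluorescence ratio, scaled between DMSO and carbachol.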
LANA-H2A inh = blocks KSHV LANA binding to histone H2A/H2B; Q9QR71; cell-free LANA-H2A/H2B peptide, fluorescence polarization; hit rate 0.6% among 320,000; inhibition, % (no concentration beside the values); in the data active = inhibition mostly above about 10%, no sharp cut-off; inactive = mostly below about 6.7%
GPR7 antag = antagonists of human GPR7 (neuropeptides B/W receptor 1); inhibition, % at 4.4 µM; P48145; AID 1861; GPR7-expressing cells, fluorescence antagonist assay; hit rate 1.1% among 290,000; in the data active = inhibition above about 16%, passing the limit was not always enough;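 also: cells stimulated with the agonist NPW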
TAAR1 agonist = human TAAR1 agonism; hit rate 0.99% among 360,000; activation, % at 3 µM; AID 624467; CHO RD-HGA16 TAAR1, Fluo-8 calcium fluorescence; vehicle wells 0%, saturating PEA agonist 100%; Q96RJ0;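 active = activation above the mean activation of all test compounds in the run plus 3 SD, cut at about 38% in these data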
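Test system: RD-HGA16 (CHO) cells co-expressing Gα16 and hTAAR1; dosing: one-point dosing at 3 µM (nominal); timing: 17-24 h seeding, 75 min 37 °C dye, 30 min RT; signal: kinetic Fluo-8 calcium fluorescence; read-out basis: % activation relative to PEA EC100 response; controls: DMSO and PEA EC100; replicates: n 1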
TRPN1 ag = agonists of zebrafish TRPN1 channel; HEK293 zebrafish TRPN1-YFP, Fluo-8 calcium fluorescence; 100% = response to 87 µM carbachol; hit rate 0.18% among 220,000; activation, % at 3 µM;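 active = activation above its plate's cutoff, the mean activation of test wells on that plate plus 3 SD, cut at about 19% in these data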
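System: zebrafish TRPN1-YFP in HEK293 cells / Dosing: 3 µM single point / Timing: dye loading 1 h at 37 °C, then 30 min room temperature / Signal: Fluo-8 calcium fluorescence, excitation 470-495 nm, emission 515-575 nm / Read-out basis: percent activation from peak over basal fluorescence ratio, control-normalized / Control set: high carbachol 87 µM, low DMSO alone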
Large screens that a line does not name were inactive; ! = repeats disagree.

O=C1/C(=C/c2ccncc2)Cc2ccccc21	none (no result: TRPML3 agonist, GPR7 antag, TRPN1 ag)
COC(=O)C(C(C)C)N1CCc2c(C)nc3c(C#N)cnn3c21 (stereo not given)	LANA-H2A inh 60
COc1cc(NC(=O)COc2ccc3c(C)cc(=O)oc3c2C)cc(OC)c1OC	none (no result: TRPML3 agonist, TRPN1 ag)
O=S(=O)(NCC1CCN(Cc2ccccc2)CC1)c1ccccc1C(F)(F)F	none (no result: TRPML3 agonist, TRPN1 ag)
COc1ccc(C)cc1NC(=O)C1CC(=O)N(Cc2ccco2)C1 (stereo not given)	LANA-H2A inh 13
COc1cc(CN2CCNC(=O)C2CC(=O)N2CCCN(C(C)=O)CC2)cc(OC)c1 (stereo not given)	none (no result: TRPML3 agonist, TRPN1 ag)
Cc1cccc(CCN(C(=O)c2snc(C(N)=O)c2N)C(C(=O)NCC2CCCO2)c2ccc(F)cc2)c1 (stereo not given)	TAAR1 antag 59 (no result: TRPML3 agonist, LANA-H2A inh, TRPN1 ag)
Cc1c(C(=O)NCc2ccc(F)cc2)sc(=O)n1Cc1ccc(C(=O)c2ccccc2)cc1	TAAR1 antag 54 (no result: TRPML3 agonist, LANA-H2A inh, GPR7 antag, TRPN1 ag)
C/C(O)=C(/C#N)c1nc2ccccc2[nH]1	none
Cc1ccc(N2C(=O)c3cccc4c(C(=O)O)ccc(c34)C2=O)cc1	none
Cc1ccc(NS(=O)(=O)c2ccc(C(=O)NCc3cccnc3)cc2)cc1	none (no result: TRPML3 agonist, TRPN1 ag)
CC(C)[C@H](NC(=O)c1ccco1)C(=O)N1CCC[C@H]1C(=O)NCc1ccccc1	none (no result: TRPML3 agonist, LANA-H2A inh, GPR7 antag, TRPN1 ag)
Cc1cccc(C)c1OCC(=O)Nn1c(COc2ccccc2)nc2ccccc2c1=O	TAAR1 antag 51
CC(=O)c1ccc(NC(=O)C(C)OC(=O)/C=C/c2ccco2)cc1 (stereo not given)	none (no result: TRPML3 agonist, GPR7 antag, TRPN1 ag)
Cc1ccc(C)c(-c2nnc(NC(=O)CCS(=O)(=O)c3ccc(F)cc3)o2)c1	none (no result: TRPML3 agonist, GPR7 antag, TRPN1 ag)
COc1cccc(-c2csc(N3CCN(C(=O)Nc4ccc(Cl)cc4)CC3)n2)c1	TAAR1 antag 58
O=C(NCCc1ccccc1)C(=O)NCC1OCCCN1S(=O)(=O)c1cc(F)ccc1F (stereo not given)	TAAR1 agonist 40.2 (no result: TRPML3 agonist, TRPN1 ag)
COc1cccc(N2CCN(c3ncnc4c3[nH]c3ccc(F)cc34)CC2C)c1 (stereo not given)	TAAR1 antag 93.1, GPR7 antag 84.4
CCOc1ccc(N=C2NC(=O)S/C2=C\c2ccc(Cl)cc2)cc1	none
CC(C)Cc1ccc(-c2cc3nc(NCCc4ccc(S(N)(=O)=O)cc4)ccn3n2)cc1	TAAR1 antag 67 (no result: TRPML3 agonist, LANA-H2A inh, GPR7 antag, TRPN1 ag)
CC1=C/C(=C\C=C(C#N)C#N)N(C)c2ccccc21	TRPML3 agonist 16.9, TRPN1 ag 27.0
COc1ccc(N2C(=O)C(Cl)=C(Nc3ccccc3O)C2=O)cc1	TAAR1 antag 49
Cc1c(C(C)NC(=O)c2cc(COc3cccc4cnccc34)on2)cnn1C (stereo not given)	LANA-H2A inh 24.7 (no result: TRPML3 agonist, TRPN1 ag)
COc1cccc(-c2cccc(-c3nc(C(=O)NCCCN4CCOCC4)cc4c3[C@H](CCO)N(S(=O)C(C)(C)C)C4)c2)c1 (stereo not given in full)	TAAR1 antag 52.0 (no result: TRPML3 agonist, LANA-H2A inh, GPR7 antag, TRPN1 ag)
c1ccc2c(c1)CCN(c1ncnc3c1[nH]c1ccccc13)C2	TAAR1 antag 58 (no result: TRPML3 agonist, GPR7 antag, TRPN1 ag)
COc1ccc(-c2coc3c(C(=O)NCc4ccc(C(F)(F)F)cc4)cccc23)c(C)c1	none (no result: TRPML3 agonist, LANA-H2A inh, GPR7 antag, TRPN1 ag)
Cc1ccc(C2(C)NC(=O)N(CC(=O)Nc3cccnc3Cl)C2=O)cc1 (stereo not given)	none
COC(=O)c1cc(S(=O)(=O)NCC2CCN(C(=O)C(=O)c3cccs3)CC2)cs1	none (no result: TRPML3 agonist, LANA-H2A inh, GPR7 antag, TRPN1 ag)
COc1ccc(C(CNC(=O)c2cccc(NS(=O)(=O)c3ccccc3)c2)N(C)C)cc1 (stereo not given)	none (no result: TRPML3 agonist, TRPN1 ag)
COc1ccccc1C1(CCNC(C)c2cccs2)CCOC(C(C)C)C1 (stereo not given)	GPR7 antag 20
Cc1c(C(=O)NCc2ccc(C(C)C)cc2)sc(=O)n1Cc1cccc(F)c1	TAAR1 antag 53, TAAR1 agonist 48 (no result: TRPML3 agonist, LANA-H2A inh, GPR7 antag, TRPN1 ag)
CCOc1ccccc1NC(=O)CSc1nnc(CNC(=O)c2c(F)cccc2Cl)o1	none (no result: TRPML3 agonist, TRPN1 ag)
O=C(Nc1cccc(C(F)(F)F)c1)c1ccc(-c2ccc(F)c(F)c2)c2ccoc12	none (no result: TRPML3 agonist, LANA-H2A inh, GPR7 antag, TRPN1 ag)
O=C(c1ccccc1Cl)N1CCNCC1	none
O=C(Nc1ccccc1O)c1ccc2c(c1)C(=O)N(Cc1ccco1)C2=O	TAAR1 antag 51 (no result: TRPML3 agonist, TRPN1 ag)
COC(=O)c1ccccc1-c1ccc(/C=N/NC(=O)c2cc3ccccc3o2)o1	TAAR1 antag 55.4
CC(=O)N1CCC(N2CCN(c3ccccc3F)CC2)CC1	LANA-H2A inh 17
CCc1nc2ccc(C(=O)Nc3cccc(OCC(=O)N(C)C)c3)cn2c1N(C)Cc1cc2ccccc2s1	TAAR1 antag 71 (no result: TRPML3 agonist, LANA-H2A inh, GPR7 antag, TRPN1 ag)
CC(C)N(Cc1ccccc1)C(=O)CN1C(=O)NC(Cc2ccccc2)(c2ccccc2)C1=O (stereo not given)	none (no result: TRPML3 agonist, TRPN1 ag)
CC1C/C(=C/c2ccncc2)C(=O)/C(=C/c2ccncc2)C1 (stereo not given)	GPR7 antag 24
N#CC1=C(N)Oc2cc(N)ccc2C1c1ccc(F)cc1 (stereo not given)	none
OCC1(CCCc2ccccc2)CCN(C2CCSCC2)CC1	none
Cc1nn(Cc2ccccc2)c(Cl)c1C(=O)OCc1nnc(-c2ccc(Cl)cc2)o1	none
